# According to ChEMBL document CHEMBL1212724, “Rapid selection of cyclic peptides that reduce alpha-synuclein toxicity in yeast and animal models” (Nat Chem Biol, 2009):
# Calls of active or inactive are those of the source. The calls are words filed in the database; no cut-off is given here. Bridge positions count the residues as written; N and C are the ends. Peptide text beside a SMILES is read from it.
# Experiments:
# [1] = target: Alpha-synuclein (Homo sapiens) (UniProt P37840); experiment: Inhibition of alpha-synuclein-mediated dopaminergic neurodegeneration in Caenorhabditis elegans transfected with human alpha-synuclein
# In short: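 Age-synchronized transgenic worms expressing α-syn and GFP from the Pdat-1 promoter in DA neurons, with extrachromosomal mCP arrays; three independent lines per strain. Six anterior DA neurons (4 CEP, 2 ADE) scored at day 7 on 2% agarose pads with 2 mM levamisole, by epifluorescence. An animal with any dendrite, axon or cell body loss counted as degenerating. 30 worms per trial, three trials per line.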
# [2] = target: Alpha-synuclein (Homo sapiens) (UniProt P37840); experiment: Inhibition of alpha-synuclein-mediated toxicity in yeast transfected with human alpha-synuclein by spotting assay
# In short: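 Haploid W303 IntTox strain carrying integrated GAL1-driven human α-syn-YFP, transformed with CP plasmids by lithium acetate heat shock. At least three independent transformants tested. Cells serially diluted and plated on galactose medium to induce α-syn, then growth scored.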
# Saccharomyces cerevisiae = experiment: Effect on lacZ expression in yeast after 36 to 48 hrs by Gal1 reporter gene assay; type: functional, organism-based
# In short: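 GAL1::LacZ yeast (freshly integrated) grown on galactose plates; single colonies picked at 36–48 h, washed, normalized to OD600 0.4–0.8. CPRG substrate buffer (100 mM HEPES pH 7.25, 150 mM NaCl, 0.5% SDS, 0.75 mg/mL CPRG) added, shaken 30–120 min at room temperature. Absorbance read at 578 nm and corrected for yeast optical density.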
# [3] = target: Huntingtin (Homo sapiens) (UniProt P42858); experiment: Inhibition of huntingtin-mediated toxicity in yeast transfected with human huntingtin by spotting assay
# Huntingtin (Homo sapiens), sequence (P42858 whole entry): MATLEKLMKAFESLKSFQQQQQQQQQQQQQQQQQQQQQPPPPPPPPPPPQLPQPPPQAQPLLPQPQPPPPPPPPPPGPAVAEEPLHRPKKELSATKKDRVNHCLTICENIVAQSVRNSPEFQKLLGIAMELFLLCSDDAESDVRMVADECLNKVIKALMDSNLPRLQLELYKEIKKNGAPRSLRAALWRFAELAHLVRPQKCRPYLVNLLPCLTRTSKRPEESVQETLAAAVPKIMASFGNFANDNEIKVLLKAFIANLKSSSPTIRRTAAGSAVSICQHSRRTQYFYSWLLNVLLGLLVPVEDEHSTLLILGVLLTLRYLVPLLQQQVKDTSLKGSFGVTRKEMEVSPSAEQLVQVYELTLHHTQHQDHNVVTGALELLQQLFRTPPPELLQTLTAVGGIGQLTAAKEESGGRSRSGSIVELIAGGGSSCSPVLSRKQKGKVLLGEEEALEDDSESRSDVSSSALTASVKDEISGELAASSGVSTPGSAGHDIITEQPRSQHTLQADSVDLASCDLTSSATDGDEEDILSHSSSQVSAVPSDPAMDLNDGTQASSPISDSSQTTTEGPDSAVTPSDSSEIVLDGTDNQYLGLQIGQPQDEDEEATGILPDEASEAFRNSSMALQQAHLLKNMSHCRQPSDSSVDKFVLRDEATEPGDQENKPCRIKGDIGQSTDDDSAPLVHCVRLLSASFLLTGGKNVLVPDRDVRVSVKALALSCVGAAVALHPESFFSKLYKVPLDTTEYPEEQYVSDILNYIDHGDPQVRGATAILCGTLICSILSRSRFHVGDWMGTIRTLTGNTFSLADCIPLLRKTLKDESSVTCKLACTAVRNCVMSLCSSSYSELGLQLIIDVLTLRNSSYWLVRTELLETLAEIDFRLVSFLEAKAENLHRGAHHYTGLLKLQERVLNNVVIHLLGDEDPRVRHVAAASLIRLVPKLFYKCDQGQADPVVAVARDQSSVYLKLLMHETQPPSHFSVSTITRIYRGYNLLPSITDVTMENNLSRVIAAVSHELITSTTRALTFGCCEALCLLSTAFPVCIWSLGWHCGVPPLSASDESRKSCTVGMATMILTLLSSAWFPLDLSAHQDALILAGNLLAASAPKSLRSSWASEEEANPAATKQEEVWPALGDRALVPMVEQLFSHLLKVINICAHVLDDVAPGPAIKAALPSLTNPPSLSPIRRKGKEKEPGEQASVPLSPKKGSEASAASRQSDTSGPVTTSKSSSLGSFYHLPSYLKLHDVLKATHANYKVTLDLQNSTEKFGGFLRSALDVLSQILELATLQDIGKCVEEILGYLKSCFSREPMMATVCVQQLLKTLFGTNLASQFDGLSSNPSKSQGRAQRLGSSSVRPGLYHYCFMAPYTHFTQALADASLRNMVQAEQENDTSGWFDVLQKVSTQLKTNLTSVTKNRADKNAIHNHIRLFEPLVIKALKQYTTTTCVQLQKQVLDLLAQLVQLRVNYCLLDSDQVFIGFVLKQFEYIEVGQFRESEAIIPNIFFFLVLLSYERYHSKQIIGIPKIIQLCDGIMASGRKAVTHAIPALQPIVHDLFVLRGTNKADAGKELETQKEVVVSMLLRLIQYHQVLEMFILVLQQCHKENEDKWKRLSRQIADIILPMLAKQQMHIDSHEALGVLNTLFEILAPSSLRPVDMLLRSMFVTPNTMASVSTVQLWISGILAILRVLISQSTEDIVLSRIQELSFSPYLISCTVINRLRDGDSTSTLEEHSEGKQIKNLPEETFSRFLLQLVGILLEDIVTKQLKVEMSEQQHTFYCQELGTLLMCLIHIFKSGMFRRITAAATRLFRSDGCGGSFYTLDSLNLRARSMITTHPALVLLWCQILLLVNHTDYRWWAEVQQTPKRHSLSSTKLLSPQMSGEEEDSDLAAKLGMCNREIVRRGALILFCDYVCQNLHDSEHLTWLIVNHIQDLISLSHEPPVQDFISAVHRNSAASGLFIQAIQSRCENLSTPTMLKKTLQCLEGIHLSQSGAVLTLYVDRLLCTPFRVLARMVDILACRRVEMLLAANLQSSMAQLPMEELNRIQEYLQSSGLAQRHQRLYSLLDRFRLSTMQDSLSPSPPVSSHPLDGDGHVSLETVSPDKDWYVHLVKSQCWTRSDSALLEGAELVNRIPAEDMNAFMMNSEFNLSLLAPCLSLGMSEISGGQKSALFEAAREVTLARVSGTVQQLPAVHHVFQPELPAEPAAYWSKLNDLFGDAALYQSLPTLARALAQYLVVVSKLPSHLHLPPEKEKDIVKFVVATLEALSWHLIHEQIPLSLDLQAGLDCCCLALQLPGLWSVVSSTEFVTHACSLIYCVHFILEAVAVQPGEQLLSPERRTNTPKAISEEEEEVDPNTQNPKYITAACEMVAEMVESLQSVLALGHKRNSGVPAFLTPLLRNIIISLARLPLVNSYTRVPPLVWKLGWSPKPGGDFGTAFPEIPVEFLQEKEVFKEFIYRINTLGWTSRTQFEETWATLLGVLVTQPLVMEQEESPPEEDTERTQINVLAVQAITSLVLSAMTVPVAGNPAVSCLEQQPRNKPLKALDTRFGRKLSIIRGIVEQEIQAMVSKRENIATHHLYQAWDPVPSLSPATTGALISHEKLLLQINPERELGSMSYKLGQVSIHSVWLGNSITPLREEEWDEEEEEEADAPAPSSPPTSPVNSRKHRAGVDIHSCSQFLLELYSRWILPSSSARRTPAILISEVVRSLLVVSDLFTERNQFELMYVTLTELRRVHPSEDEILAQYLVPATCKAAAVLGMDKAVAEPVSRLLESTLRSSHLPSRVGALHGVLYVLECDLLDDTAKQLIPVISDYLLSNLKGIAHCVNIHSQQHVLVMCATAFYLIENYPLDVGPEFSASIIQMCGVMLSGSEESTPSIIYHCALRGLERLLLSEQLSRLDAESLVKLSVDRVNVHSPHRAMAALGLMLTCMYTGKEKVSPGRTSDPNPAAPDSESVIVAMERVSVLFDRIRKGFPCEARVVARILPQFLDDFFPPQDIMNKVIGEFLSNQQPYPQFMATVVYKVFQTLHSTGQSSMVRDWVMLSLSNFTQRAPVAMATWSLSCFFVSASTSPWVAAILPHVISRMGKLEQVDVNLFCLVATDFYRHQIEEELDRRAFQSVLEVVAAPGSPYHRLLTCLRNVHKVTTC
# [4] = target: Alpha-synuclein (Homo sapiens) (UniProt P37840); experiment: Inhibition of human alpha-synuclein-mediated accumulation of stalled vesicle pools in yeast transfected with human alpha-synuclein after 8 to 12 hrs by electron microscopy
Compound,inhibition [1],inhibition [2],Activity (Saccharomyces cerevisiae),Activity [3],percent of animals without neurodegeneration [1] [%],Activity [4]
CC(C)[C@H](NC(=O)[C@H](CCCNC(=N)N)NC(=O)[C@@H](NC(=O)[C@H](CO)NC(=O)[C@H](CS)NC(=O)[C@H](Cc1c[nH]c2ccccc12)NC(=O)[C@@H]1CCCN1C(=O)[C@H](C)N)[C@@H](C)O)C(=O)O (H-APWCSTRV-OH),inactive,–,–,–,–,–
CC(C)C[C@H](NC(=O)[C@H](C)NC(=O)[C@H](C)N)C(=O)N[C@@H](CS)C(=O)N[C@@H](CC(=O)O)C(=O)N1CCC[C@H]1C(=O)N[C@@H](Cc1c[nH]c2ccccc12)C(=O)N[C@@H](Cc1c[nH]c2ccccc12)C(=O)O (H-AALCDPWW-OH),inactive,–,–,–,–,–
CC(C)[C@H](NC(=O)[C@H](CCCNC(=N)N)NC(=O)CNC(=O)[C@H](CO)NC(=O)[C@@H]1CSSC[C@H](N)C(=O)N2CCC[C@H]2C(=O)N[C@@H](Cc2c[nH]c3ccccc23)C(=O)N1)C(=O)O (H-CPWCSGRV-OH; disulfide 1-4),–,Active,–,–,–,–
CC(C)C[C@@H]1NC(=O)[C@H](C)NC(=O)[C@@H](N)CSSC[C@@H](C(=O)N[C@@H](CC(=O)O)C(=O)N2CCC[C@H]2C(=O)N[C@@H](Cc2c[nH]c3ccccc23)C(=O)N[C@@H](Cc2c[nH]c3ccccc23)C(=O)O)NC1=O (H-CALCDPWW-OH; disulfide 1-4),–,Active,inactive,inactive,24,inactive
CC(C)[C@H](NC(=O)[C@H](CCCNC(=N)N)NC(=O)[C@@H](NC(=O)[C@H](CO)NC(=O)[C@@H]1CSSC[C@H](N)C(=O)N2CCC[C@H]2C(=O)N[C@@H](Cc2c[nH]c3ccccc23)C(=O)N1)[C@@H](C)O)C(=O)O (H-CPWCSTRV-OH; disulfide 1-4),–,Active,inactive,inactive,26,inactive
CC(C)[C@H](NC(=O)[C@H](CCCNC(=N)N)NC(=O)[C@H](C)NC(=O)[C@H](CO)NC(=O)[C@@H]1CSSC[C@H](N)C(=O)N2CCC[C@H]2C(=O)N[C@@H](Cc2c[nH]c3ccccc23)C(=O)N1)C(=O)O (H-CPWCSARV-OH; disulfide 1-4),–,Active,–,–,–,–
